Assay results pooled from the literature.
Each line is one published result; the experiments were not run side by side. In brackets after ≈: the same amount, converted by molar mass.
Organism: Candida albicans

SMILES | effect on | method | strain | concentration | time | endpoint | value
Nc1nn2c(-c3ccco3)cc(-c3ccc(OCc4ccccc4)cc3)nc2c1N=Nc1ccc(F)cc1 | microbial killing | broth dilution | ATCC10231 | – | – | MFC | 500 µg/mL (≈ 991 µM)
C[C@@H]1[C@H](O)[C@@H](C)/C=C/C=C/C=C/C=C/C=C/C=C/C=C/[C@H](O[C@@H]2O[C@H](C)[C@@H](O)[C@H](N)[C@@H]2O)C[C@@H]2O[C@](O)(C[C@@H](O)C[C@@H](O)[C@H](O)CC[C@@H](O)C[C@@H](O)CC(=O)O[C@H]1C)C[C@H](O)[C@H]2C(=O)O | microbial growth | broth dilution | SP3876 | – | 48 h | MIC | < 0.25 µM
C[C@@H]1[C@H](O)[C@@H](C)/C=C/C=C/C=C/C=C/C=C/C=C/C=C/[C@H](O[C@@H]2O[C@H](C)[C@@H](O)[C@H](N)[C@@H]2O)C[C@@H]2O[C@](O)(C[C@@H](O)C[C@@H](O)[C@H](O)CC[C@@H](O)C[C@@H](O)CC(=O)O[C@H]1C)C[C@H](O)[C@H]2C(=O)O | microbial growth | broth dilution | – | – | – | MIC90 | 0.84 µM (≈ 0.776 µg/mL)
CCS(=O)(=O)Oc1cc(C=NNC(=O)CSc2nc3c(C)cccc3c(=O)n2-c2ccccc2)ccc1OC | microbial growth | well diffusion | – | 20 µg/mL | – | inhibition zone | 4 mm
C#CCOC(=O)ON=C1C=CC(=C(C#N)c2ccccc2)C=C1 | microbial killing | broth dilution | ATCC10231 | – | 48 h | MFC | 8 µg/mL (≈ 26.3 µM)
CC(=O)N1CCN(c2ccc(OCC3COC(Cn4ccnc4)(c4ccc(Cl)cc4Cl)O3)cc2)CC1 (centres unmarked) | microbial growth | broth dilution | SP3931 | – | 48 h | MIC | 2 µM
CS(=O)(=O)Oc1ccc(C=NNC(=O)CSc2nc3ccc(Cl)cc3c(=O)n2-c2ccccc2)cc1 | microbial growth | well diffusion | – | 20 µg/mL | – | inhibition zone | 2 mm
N#CC(=C1C=CC(=NOC(=O)c2ccccc2)C=C1)c1ccccc1 | microbial killing | broth dilution | ATCC10231 | – | 48 h | MFC | 256 µg/mL (≈ 784 µM)
COc1ccc(C=NNC(=O)CSc2nc3c(C)cccc3c(=O)n2-c2ccccc2)cc1OS(C)(=O)=O | microbial growth | well diffusion | – | 20 µg/mL | – | inhibition zone | 4 mm
OC(Cn1cncn1)(Cn1cncn1)c1ccc(F)cc1F | microbial growth | broth dilution | SN152 | – | 24 h | MIC | 2 µg/mL
CC(=O)N1CCN(c2ccc(OCC3COC(Cn4ccnc4)(c4ccc(Cl)cc4Cl)O3)cc2)CC1 (centres unmarked) | microbial killing | broth dilution | ATCC10231 | – | – | MFC | 31.3 µg/mL (≈ 58.9 µM)
CCS(=O)(=O)Oc1ccc(C=NNC(=O)CSc2nc3ccc(Cl)cc3c(=O)n2-c2ccccc2)cc1OC | microbial growth | well diffusion | – | 20 µg/mL | – | inhibition zone | 2 mm
Cc1ccc(N=Nc2c(N)nn3c(-c4ccc(C)cc4)cc(-c4ccc(OCc5ccccc5)cc4)nc23)cc1 | microbial killing | broth dilution | ATCC10231 | – | – | MFC | 125 µg/mL (≈ 238 µM)
OC(Cn1cncn1)(Cn1cncn1)c1ccc(F)cc1F | microbial growth | broth dilution | CGMCC2 | – | 48 h | MIC | 4 µM
